Key:
[1] = target: T1, Protein kinase C eta type (Homo sapiens, UniProt P24723); assay: Induction of GFP-tagged PKC eta translocation in HeLa cells measured as ratio of fluorescence intensity in plasma membrane to cytosol at 10 uM; format: cell-based
Summary of the method: (§1)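 HeLa cells transfected with GFP-fused PKC isozyme, cultured 16-48 h, then medium switched to HEPES buffer (135 mM NaCl, 5.4 mM KCl, 1 mM MgCl2, 1.8 mM CaCl2, 5 mM HEPES, 10 mM glucose, pH 7.3). Compound added at stated final concentration, 37 °C; confocal time series (488 nm excitation, 505-550 nm emission). R = membrane/mean cytosolic intensity from line profiles; maximum R reported, SD of at least three measurements.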

[2] = target: T1, Protein kinase C eta type; assay: Induction of GFP-tagged PKC eta translocation in HeLa cells measured as ratio of fluorescence intensity in plasma membrane to cytosol at 1 uM; format: cell-based; summary of the method: as §1
[3] = target: T2, Protein kinase C beta type (Homo sapiens, UniProt P05771); assay: Displacement of [3H]phorbol 12,13-dibutyrate from PKC beta-C1A
Target sequence in this assay (P05771 whole entry): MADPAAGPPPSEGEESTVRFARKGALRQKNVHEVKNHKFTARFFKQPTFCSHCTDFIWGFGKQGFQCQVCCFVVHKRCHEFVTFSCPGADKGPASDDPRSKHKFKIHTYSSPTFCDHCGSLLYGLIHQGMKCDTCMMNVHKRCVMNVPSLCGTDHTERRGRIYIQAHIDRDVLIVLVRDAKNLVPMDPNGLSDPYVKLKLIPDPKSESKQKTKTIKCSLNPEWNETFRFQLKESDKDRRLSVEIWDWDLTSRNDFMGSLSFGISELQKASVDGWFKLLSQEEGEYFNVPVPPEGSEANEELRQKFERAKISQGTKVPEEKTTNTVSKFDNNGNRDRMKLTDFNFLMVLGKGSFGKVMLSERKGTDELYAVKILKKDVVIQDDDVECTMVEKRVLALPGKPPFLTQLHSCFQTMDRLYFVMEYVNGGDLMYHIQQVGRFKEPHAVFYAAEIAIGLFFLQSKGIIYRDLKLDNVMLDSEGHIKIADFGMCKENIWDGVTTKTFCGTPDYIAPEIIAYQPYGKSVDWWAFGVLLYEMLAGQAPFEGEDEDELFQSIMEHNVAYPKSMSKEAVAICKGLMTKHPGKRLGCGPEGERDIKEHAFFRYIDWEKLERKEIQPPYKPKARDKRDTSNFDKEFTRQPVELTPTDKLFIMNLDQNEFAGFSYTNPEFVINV

[4] = target: T3, Protein kinase C epsilon type (Homo sapiens, UniProt Q02156); assay: Displacement of [3H]phorbol 12,13-dibutyrate from PKC epsilon-C1A
T3 sequence (Q02156 whole entry): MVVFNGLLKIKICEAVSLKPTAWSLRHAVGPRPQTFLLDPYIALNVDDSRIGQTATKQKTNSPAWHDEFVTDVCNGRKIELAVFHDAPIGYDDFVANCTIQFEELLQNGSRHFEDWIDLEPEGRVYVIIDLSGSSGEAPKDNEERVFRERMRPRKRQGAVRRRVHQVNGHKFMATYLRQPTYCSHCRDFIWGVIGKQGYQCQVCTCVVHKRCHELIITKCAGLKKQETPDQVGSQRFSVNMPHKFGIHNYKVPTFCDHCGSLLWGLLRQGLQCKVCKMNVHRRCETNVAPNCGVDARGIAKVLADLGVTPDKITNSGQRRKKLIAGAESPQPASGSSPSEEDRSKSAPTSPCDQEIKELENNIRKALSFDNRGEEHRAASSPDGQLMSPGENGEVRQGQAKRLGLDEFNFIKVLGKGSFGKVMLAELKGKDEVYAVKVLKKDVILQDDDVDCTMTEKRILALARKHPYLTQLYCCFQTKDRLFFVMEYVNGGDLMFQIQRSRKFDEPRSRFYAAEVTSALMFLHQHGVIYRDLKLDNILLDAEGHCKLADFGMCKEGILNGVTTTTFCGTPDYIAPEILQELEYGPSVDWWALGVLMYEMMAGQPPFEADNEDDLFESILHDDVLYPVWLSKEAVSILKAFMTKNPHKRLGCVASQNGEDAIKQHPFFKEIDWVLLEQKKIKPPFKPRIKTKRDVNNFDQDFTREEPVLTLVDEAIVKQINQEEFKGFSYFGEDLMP

[5] = target: T4, Protein kinase C alpha type (Homo sapiens, UniProt P17252); assay: Displacement of [3H]phorbol 12,13-dibutyrate from PKC alpha-C1A
[6] = target: T5, Protein kinase C epsilon type (Homo sapiens) (UniProt Q02156); assay: Induction of GFP-tagged PKC epsilon translocation in HeLa cells measured as ratio of fluorescence intensity in plasma membrane to cytosol at 10 uM; format: cell-based; summary of the method: as §1
T5 sequence (whole entry): T3 sequence (Q02156 whole entry)

[7] = target: T5, Protein kinase C epsilon type (Homo sapiens); assay: Induction of GFP-tagged PKC epsilon translocation in HeLa cells measured as ratio of fluorescence intensity in plasma membrane to cytosol at 1 uM; format: cell-based; summary of the method: as §1
[8] = target: T2, Protein kinase C beta type; assay: Displacement of [3H]phorbol 12,13-dibutyrate from PKC beta-C1B
Target sequence in this assay (P05771 whole entry): as the sequence (P05771 whole entry) above

[9] = target: T1, Protein kinase C eta type; assay: Displacement of [3H]phorbol 12,13-dibutyrate from PKC eta-C1A
[10] = target: T6, Protein kinase C delta type (Homo sapiens, UniProt Q05655); assay: Displacement of [3H]phorbol 12,13-dibutyrate from PKC delta-C1B
[11] = target: T7, Protein kinase C gamma type (Homo sapiens, UniProt P05129); assay: Induction of GFP-tagged PKC gamma translocation in HeLa cells measured as ratio of fluorescence intensity in plasma membrane to cytosol at 10 uM; format: cell-based; summary of the method: as §1
[12] = target: T1, Protein kinase C eta type; assay: Induction of GFP-tagged PKC eta translocation in HeLa cells measured as ratio of fluorescence intensity in plasma membrane to cytosol at 0.5 uM; format: cell-based; summary of the method: as §1
[13] = target: T4, Protein kinase C alpha type; assay: Induction of GFP-tagged PKC alpha translocation in HeLa cells measured as ratio of fluorescence intensity in plasma membrane to cytosol at 10 uM; format: cell-based; summary of the method: as §1
[14] = target: Protein kinase C theta type (Homo sapiens, UniProt Q04759); assay: Displacement of [3H]phorbol 12,13-dibutyrate from PKC theta-C1B
[15] = target: T7, Protein kinase C gamma type; assay: Displacement of [3H]phorbol 12,13-dibutyrate from PKC gamma-C1B
[16] = target: T7, Protein kinase C gamma type; assay: Displacement of [3H]phorbol 12,13-dibutyrate from PKC gamma-C1A
[17] = target: T4, Protein kinase C alpha type; assay: Displacement of [3H]phorbol 12,13-dibutyrate from PKC alpha-C1B
[18] = target: T2, Protein kinase C beta type; assay: Induction of GFP-tagged PKC beta translocation in HeLa cells measured as ratio of fluorescence intensity in plasma membrane to cytosol at 10 uM; format: cell-based; summary of the method: as §1
Target sequence in this assay (P05771 2-671 limits assumed): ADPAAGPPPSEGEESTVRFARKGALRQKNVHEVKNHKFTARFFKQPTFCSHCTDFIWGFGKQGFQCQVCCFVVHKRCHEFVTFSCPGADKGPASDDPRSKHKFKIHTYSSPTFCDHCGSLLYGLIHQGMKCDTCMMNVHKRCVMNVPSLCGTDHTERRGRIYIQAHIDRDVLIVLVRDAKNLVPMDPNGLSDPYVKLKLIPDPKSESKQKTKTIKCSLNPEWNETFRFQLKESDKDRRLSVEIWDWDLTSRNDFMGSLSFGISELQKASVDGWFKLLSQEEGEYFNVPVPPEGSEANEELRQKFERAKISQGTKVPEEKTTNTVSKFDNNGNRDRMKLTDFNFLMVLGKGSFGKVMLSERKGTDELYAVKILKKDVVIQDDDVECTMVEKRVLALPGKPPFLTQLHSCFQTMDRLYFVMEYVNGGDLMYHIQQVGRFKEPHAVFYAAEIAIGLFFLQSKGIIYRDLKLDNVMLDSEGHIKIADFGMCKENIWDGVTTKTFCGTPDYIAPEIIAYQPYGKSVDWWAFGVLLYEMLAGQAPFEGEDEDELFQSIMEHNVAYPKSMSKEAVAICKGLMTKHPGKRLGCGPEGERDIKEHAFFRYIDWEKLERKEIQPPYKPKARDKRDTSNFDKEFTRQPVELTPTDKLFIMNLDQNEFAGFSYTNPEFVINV

[19] = target: T5, Protein kinase C epsilon type (Homo sapiens); assay: Induction of GFP-tagged PKC epsilon translocation in HeLa cells measured as ratio of fluorescence intensity in plasma membrane to cytosol at 0.5 uM; format: cell-based; summary of the method: as §1
[20] = target: T3, Protein kinase C epsilon type; assay: Displacement of [3H]phorbol 12,13-dibutyrate from PKC epsilon-C1B
[21] = target: T1, Protein kinase C eta type; assay: Displacement of [3H]phorbol 12,13-dibutyrate from PKC eta-C1B
[22] = target: T6, Protein kinase C delta type; assay: Displacement of [3H]phorbol 12,13-dibutyrate from PKC delta-C1A
[23] = target: T6, Protein kinase C delta type; assay: Induction of GFP-tagged PKC delta translocation in HeLa cells measured as ratio of fluorescence intensity in plasma membrane to cytosol at 10 uM; format: cell-based; summary of the method: as §1
Target sequence in this assay (Q05655 whole entry, looked up): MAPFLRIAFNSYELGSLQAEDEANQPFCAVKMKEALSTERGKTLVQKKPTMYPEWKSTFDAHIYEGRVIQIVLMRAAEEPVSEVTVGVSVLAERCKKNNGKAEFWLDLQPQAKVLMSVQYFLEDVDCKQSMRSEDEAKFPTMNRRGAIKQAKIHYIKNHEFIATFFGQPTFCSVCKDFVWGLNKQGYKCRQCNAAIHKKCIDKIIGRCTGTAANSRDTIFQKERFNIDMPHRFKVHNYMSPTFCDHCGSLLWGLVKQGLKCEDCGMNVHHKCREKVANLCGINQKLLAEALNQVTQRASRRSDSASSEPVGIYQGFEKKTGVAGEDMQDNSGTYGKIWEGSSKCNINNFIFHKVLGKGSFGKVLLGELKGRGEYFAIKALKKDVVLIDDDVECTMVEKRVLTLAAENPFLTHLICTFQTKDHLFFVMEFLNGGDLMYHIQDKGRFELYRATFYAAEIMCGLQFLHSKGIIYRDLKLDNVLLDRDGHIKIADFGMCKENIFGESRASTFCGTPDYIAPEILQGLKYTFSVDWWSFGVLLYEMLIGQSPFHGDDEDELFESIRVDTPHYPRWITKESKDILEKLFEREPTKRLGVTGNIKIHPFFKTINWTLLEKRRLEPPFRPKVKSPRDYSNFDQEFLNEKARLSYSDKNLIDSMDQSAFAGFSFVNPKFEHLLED

[24] = target: T4, Protein kinase C alpha type; assay: Induction of GFP-tagged PKC alpha translocation in HeLa cells measured as ratio of fluorescence intensity in plasma membrane to cytosol at 1 uM; format: cell-based; summary of the method: as §1
[25] = target: T2, Protein kinase C beta type; assay: Induction of GFP-tagged PKC beta translocation in HeLa cells measured as ratio of fluorescence intensity in plasma membrane to cytosol at 0.5 uM; format: cell-based; summary of the method: as §1
Target sequence in this assay (P05771 2-671 limits assumed): as the sequence (P05771 2-671 limits assumed) above

[26] = target: T2, Protein kinase C beta type; assay: Induction of GFP-tagged PKC beta translocation in HeLa cells measured as ratio of fluorescence intensity in plasma membrane to cytosol at 1 uM; format: cell-based; summary of the method: as §1
Target sequence in this assay (P05771 2-671 limits assumed): as above

[27] = target: T7, Protein kinase C gamma type; assay: Induction of GFP-tagged PKC gamma translocation in HeLa cells measured as ratio of fluorescence intensity in plasma membrane to cytosol at 1 uM; format: cell-based; summary of the method: as §1
[28] = target: T6, Protein kinase C delta type; assay: Induction of GFP-tagged PKC delta translocation in HeLa cells measured as ratio of fluorescence intensity in plasma membrane to cytosol at 1 uM; format: cell-based; summary of the method: as §1
Target sequence in this assay (Q05655 whole entry, looked up): as the sequence (Q05655 whole entry, looked up) above

T1 sequence (P24723 whole entry, the tested form may be a part): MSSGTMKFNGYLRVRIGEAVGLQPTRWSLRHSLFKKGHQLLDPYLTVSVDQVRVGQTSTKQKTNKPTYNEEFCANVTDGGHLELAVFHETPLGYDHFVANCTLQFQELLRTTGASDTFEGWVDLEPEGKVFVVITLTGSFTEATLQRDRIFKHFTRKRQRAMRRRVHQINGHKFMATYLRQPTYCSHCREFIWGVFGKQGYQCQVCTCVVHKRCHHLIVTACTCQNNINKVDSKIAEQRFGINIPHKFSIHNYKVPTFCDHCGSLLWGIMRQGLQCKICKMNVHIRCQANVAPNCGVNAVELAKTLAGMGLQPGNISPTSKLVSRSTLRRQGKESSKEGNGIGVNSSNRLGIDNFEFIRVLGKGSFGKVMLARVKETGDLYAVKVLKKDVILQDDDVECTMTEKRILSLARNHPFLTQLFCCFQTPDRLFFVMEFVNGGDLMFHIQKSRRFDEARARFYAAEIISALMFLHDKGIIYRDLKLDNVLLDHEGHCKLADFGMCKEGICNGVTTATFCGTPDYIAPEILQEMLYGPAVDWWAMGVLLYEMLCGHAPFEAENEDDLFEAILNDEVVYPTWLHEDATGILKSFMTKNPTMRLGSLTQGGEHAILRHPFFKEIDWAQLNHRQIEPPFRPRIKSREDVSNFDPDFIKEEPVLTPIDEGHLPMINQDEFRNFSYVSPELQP

Ratio [1] | Ratio [2] | Ratio [6] | Ratio [7] | Ratio [11] | Ratio [12] | Ratio [13] | Ratio [18] | Ratio [19] | Ratio [23] | Compound | other results
1.72 | 1.46 | 1.96 | 1.66 | 0.97 | 0.97 | 0.98 | 0.97 | 1.65 | 0.95 | CCCCCCCCc1cccc2c1CC[C@@H](CO)NC(=O)[C@H](C(C)C)N2C | Ki [3]: > 10 µM; Ki [4]: > 10 µM; Ki [5]: > 10 µM; Ki [8]: > 10 µM; Ki [9]: > 10 µM; Ki [10]: 0.216 µM; Ki [14]: 0.29 µM; Ki [15]: 5.2 µM; Ki [16]: > 10 µM; Ki [17]: > 10 µM; Ki [20]: 0.51 µM; Ki [21]: 0.144 µM; Ki [22]: > 10 µM
1.92 | 1.84 | 4.29 | 2.73 | 1.53 | 1.01 | 1.79 | 2.38 | 2.42 | 2.41 | CCCCCCN1C[C@H]2C[C@@H](CO)NC(=O)[C@H](C(C)C)N(C)c3cccc1c32 | Ratio [24]: 0.97; Ratio [25]: 0.95; Ratio [26]: 2.39; Ratio [27]: 0.96; Ratio [28]: 0.9

Reference: ChEMBL document CHEMBL1147655, “Design and synthesis of 8-octyl-benzolactam-V9, a selective activator for protein kinase C epsilon and eta” (J Med Chem, 2006)
